The subject of assay [1] is HT29 cells. The assay is described as follows: Cell viability assay. It is filed as cell-based. The settings on record: Homo sapiens, HT-29, 72 h, read-out: HT29 [IC50 in μM].
Assay [2] concerns the target Hsp90α (Homo sapiens, UniProt P07900). The assay is described as follows: Fluorescence polarization. It is filed as binding. A general note: In fluorescence polarisation assays a small probe gives low polarisation when free and higher when bound to something large.
The subject of assay [3] is NCI-H1299 cells. The assay is described as follows: Cell viability assay. It is filed as cell-based. The settings on record: Homo sapiens, NCI-H1299, 72 h, read-out: NCI—H1299 [IC50 in μM].
In assay [4] the test system is Hsp90 client proteins in HT-29 cell line. The experiment in a line: Western blot analysis of client proteins in HT-29 cell lysates. It is filed as cell-based, human. The settings on record: HT-29, 24 h, 5-50 μM. The method, boiled down: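 HT29 cells grown in RPMI with 10% FBS and 1% Pen-Strep. At ~70% confluence they were treated for 24 h with test compound (5, 10, 20, 30, 40, 50 μM) or GDA 500 nM. Cells were lysed in RIPA with protease/phosphatase inhibitors and spun 12,000g for 25 min at 4°C. BCA-normalized protein was run on 10% SDS-PAGE, transferred to PVDF, and detected with specific antibodies, HRP secondary and chemiluminescence.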
On the technique in general: A western blot detects proteins with antibodies after separation by electrophoresis.

For assay [5], the target named is Hsp90β (Homo sapiens, UniProt P08238). The experiment in a line: Fluorescence polarization. It is filed as binding.
Chain of Hsp90β (P08238 whole entry): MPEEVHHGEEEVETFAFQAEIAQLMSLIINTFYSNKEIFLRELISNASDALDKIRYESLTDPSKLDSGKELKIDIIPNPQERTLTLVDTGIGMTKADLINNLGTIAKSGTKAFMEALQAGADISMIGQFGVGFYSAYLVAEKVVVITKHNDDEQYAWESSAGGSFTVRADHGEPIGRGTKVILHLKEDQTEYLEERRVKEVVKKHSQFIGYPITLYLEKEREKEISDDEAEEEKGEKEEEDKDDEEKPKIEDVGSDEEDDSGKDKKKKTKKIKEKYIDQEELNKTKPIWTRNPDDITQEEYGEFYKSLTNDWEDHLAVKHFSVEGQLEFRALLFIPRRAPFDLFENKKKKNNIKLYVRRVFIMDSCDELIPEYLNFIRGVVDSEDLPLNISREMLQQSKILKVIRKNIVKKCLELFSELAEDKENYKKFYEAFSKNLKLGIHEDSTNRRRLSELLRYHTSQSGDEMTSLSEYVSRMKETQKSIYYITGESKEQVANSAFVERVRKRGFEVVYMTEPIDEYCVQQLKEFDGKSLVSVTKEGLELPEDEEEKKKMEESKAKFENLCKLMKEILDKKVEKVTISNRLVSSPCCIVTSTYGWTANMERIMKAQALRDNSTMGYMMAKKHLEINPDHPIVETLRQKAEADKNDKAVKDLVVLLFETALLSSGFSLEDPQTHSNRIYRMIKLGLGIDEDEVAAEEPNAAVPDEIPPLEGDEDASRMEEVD

The record followed here is article PMC8790780 (Chemistry (Weinheim an der Bergstrasse, Germany), 2021).

For orientation: IC50 means the concentration that inhibits the measured activity by half. Take `CC(C)c1cc(C(=O)N2Cc3ccccc3C2)c(O)c2ccoc12` [Compound 5, (4-Hydroxy-7-isopropylbenzofuran-5-yl)(isoindolin-2-yl) methanone]: the IC50 in assay [1] was 18.8 ± 2.6 µM. The molecule also gave an IC50 in assay [2] greater than 100 µM. The “binding affinity for Hsp90α (in words)” value in assay [2] (FP assay, SAR discussion) is listed as “no measurable affinity”. The IC50 in assay [3] was found to be 17.5 ± 0.42 µM. For the same molecule, in assay [4], the Erk5 total level result is reported as “decreased at higher concentrations”, the Her-2 total level result was “decreased at higher concentrations”, the Hsp70 level entry was “appear to be induced” and the “survivin protein expression level (Hsp90α-dependent client)” value is recorded as “remained unaffected until higher concentrations”. Also, in assay [4] (dose dependent), the “Akt protein level (Hsp90β-dependent client)” value is given as “induced the degradation” and the “CDK4 protein level (Hsp90β-dependent client)” value is “induced the degradation”. Further, in assay [5], inhibition was half-maximal at 0.27 ± 0.09 µM (IC50) and the “selectivity for Hsp90β versus Hsp90α” value was ~ 370 fold. The same molecule displayed a Selectivity in assay [5] (Hsp90β versus Hsp90α, from FP IC50 values) greater than 370.
